In one assay the test system is H9. As to the kind of experiment: Minimum inhibitory concentration required to prevent HIV infection was determined in H9 human T-lymphoid cell culture. The class given is functional. The procedure, abridged:
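H9 human T-lymphoid cells were infected with HIV-1 IIIb at a multiplicity of infection of 1.0%, with no compound present. Compound was added 1 day after infection, predissolved in DMSO and serially diluted in RPMI-1640 with 10% FBS. Medium with fresh compound was replaced every 2–3 days. Cells were harvested at 14 days and scored by immunofluorescence with anti-HIV-1 human serum. MIC was the lowest concentration totally preventing spread beyond the initially infected cells.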

The target in assay [1] is Human immunodeficiency virus type 1 protease (Human immunodeficiency virus 1, UniProt Q72874). As to the kind of experiment: Inhibition of HIV-1 protease. It is filed as functional. The method in brief:
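HIV-1 protease peptide hydrolysis: octapeptide substrate H2N-ValSerGlnAsn(β-naphthyl-Ala)ProIle-Val-OH at 430 μM (Km = 160 μM), enzyme at 0.030 nM; cleavage quantitated by HPLC; IC50 from this readout.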

Assay [2] deals with T1, Renin (Rattus norvegicus, UniProt P08424).
T1 sequence (P08424 whole entry): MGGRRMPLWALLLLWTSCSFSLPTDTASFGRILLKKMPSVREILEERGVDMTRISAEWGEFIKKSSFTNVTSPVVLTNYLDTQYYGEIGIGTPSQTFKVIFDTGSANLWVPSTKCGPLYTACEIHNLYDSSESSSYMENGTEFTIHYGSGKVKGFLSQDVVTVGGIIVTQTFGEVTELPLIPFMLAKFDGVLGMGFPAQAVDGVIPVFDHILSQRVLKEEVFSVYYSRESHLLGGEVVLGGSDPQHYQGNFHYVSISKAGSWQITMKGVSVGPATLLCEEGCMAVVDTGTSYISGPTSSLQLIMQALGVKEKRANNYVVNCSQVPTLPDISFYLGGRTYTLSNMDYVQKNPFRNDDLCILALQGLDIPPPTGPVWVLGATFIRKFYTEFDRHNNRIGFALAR
Put plainly: Concentration required to inhibit 50% activity of renin was determined. It is filed as functional. The procedure, abridged:
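Purified plasma renin, assayed at pH 7.4; IC50 reported.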

For assay [3], the target named is T1, Renin. Put plainly: Concentration required to inhibit 50% activity of plasma renin was determined at pH 7.4; Inactive. The class given is functional, cell-free.

Converted amounts (≈) assume the structure as drawn. Where a SMILES comes first, the peptide text is derived from it.

One may read the IC50 as the concentration needed to halve the response being measured. Regarding `CC(C)C[C@H](NC(=O)[C@H](Cc1ccccc1)C[C@H](O)[C@H](Cc1ccccc1)NC(=O)[C@H](Cc1ccccc1)NC(=O)[C@H](Cc1ccccc1)NC(=O)OC(C)(C)C)C(=O)N[C@@H](Cc1ccccc1)C(N)=O` (HELM PEPTIDE1{[CC(C)(C)OC(=O)[*:2]].F.F.[O=C([C@H](Cc1ccccc1)C[C@H](O)[C@H](Cc1ccccc1)N[*:1])[*:2]].L.F.[am]}$$$$V2.0), in the assay on H9, the MIC was 50 µM (≈ 48.4 µg/mL). The IC50 in assay [1] was found to be 1 nM; against Renin [2], 73 nM.
`CC(C)CC(NC(=O)[C@H](Cc1ccccc1)C[C@H](O)[C@H](Cc1ccccc1)NC(=O)OC(C)(C)C)C(=O)NCCc1ccccc1` (stereo partly specified) gave an IC50 in assay [1] of 12 nM.
Still for that read-out and setting: for `CC(C)CCNC(=O)[C@H](Cc1ccccc1)C[C@H](O)[C@H](Cc1ccccc1)NC(=O)OC(C)(C)C` the value was 470 nM.
`CCC(C)C(NC(=O)[C@H](Cc1ccccc1)C[C@H](O)[C@H](Cc1ccccc1)NC(=O)OC(C)(C)C)C(=O)NCc1ccccc1` (stereo partly specified) came in with an MIC in the assay on H9 of 1.5 µM (≈ 0.924 µg/mL). This compound yielded an IC50 in assay [1] of 0.71 nM.
The corresponding values for `CCC(C)C(NC(=O)[C@H](Cc1ccccc1)C[C@H](O)[C@H](Cc1ccccc1)NC(=O)OC(C)(C)C)C(=O)NCC(O)CO` (stereo partly specified) are 1.5 µM (≈ 0.9 µg/mL) and 0.15 nM.
In the assay on H9, `CC(C)(C)OC(=O)N[C@@H](Cc1ccccc1)[C@@H](O)C[C@@H](Cc1ccccc1)C(=O)NCc1ccccc1` displayed an MIC of more than 50 µM. The compound also registered an IC50 in assay [1] of 111 nM.
The corresponding values for `CC(C)CC(NC(=O)[C@H](Cc1ccccc1)C[C@H](O)[C@H](Cc1ccccc1)NC(=O)OC(C)(C)C)C(=O)NCc1ccccc1` (stereo partly specified) are 3 µM (≈ 1.85 µg/mL) and 1.4 nM.
As for `CC(C)C[C@H](NC(=O)[C@H](Cc1ccccc1)C[C@H](O)[C@H](Cc1ccccc1)NC(=O)CC(C)(C)C)C(=O)N[C@@H](Cc1ccccc1)C(N)=O`, it took 6 nM to reach half-maximal inhibition in assay [1] (IC50).
With `CC(C)C[C@H](NC(=O)[C@H](C/C=C/c1ccccc1)C[C@H](O)[C@H](Cc1ccccc1)NC(=O)OC(C)(C)C)C(=O)N[C@@H](Cc1ccccc1)C(N)=O`, in the assay with H9, the MIC came out at 6 µM (≈ 4.19 µg/mL). This compound came in with an IC50 in assay [1] of 0.15 nM.
For `CC(C)C[C@H](NC(=O)[C@H](Cc1ccccc1)C[C@H](O)[C@H](Cc1ccccc1)NC(=O)OC(C)(C)C)C(=O)N[C@@H](Cc1ccccc1)C(N)=O`, the MIC with H9 is 6 µM (≈ 4.04 µg/mL). Further, the IC50 is more than 10000 nM at Renin [3] and 0.6 nM in assay [1].
Consider `CC[C@H](C)[C@H](NC(=O)[C@H](C/C=C/c1ccccc1)C[C@H](O)[C@H](Cc1ccccc1)NC(=O)OC(C)(C)C)C(=O)NCc1nc2ccccc2[nH]1`, for which, in the assay on H9, the MIC is 0.012 µM (≈ 0.00818 µg/mL). Besides, inhibition in assay [1] was half-maximal at 0.03 nM (IC50).
In assay [1], `CC(C)C[C@H](NC(=O)[C@H](Cc1ccccc1)C[C@H](O)[C@H](Cc1ccccc1)NC(=O)[C@H](Cc1ccccc1)NC(=O)OC(C)(C)C)C(=O)N[C@@H](Cc1ccccc1)C(N)=O` showed an IC50 of 20 nM.
As to `CC[C@H](C)[C@H](NC(=O)[C@H](Cc1ccccc1)C[C@H](O)[C@H](Cc1ccccc1)NC(=O)OC(C)(C)C)C(=O)NCc1nc2ccccc2[nH]1`, the MIC against H9 stood at 0.2 µM (≈ 0.131 µg/mL). This compound also yielded an IC50 in assay [1] of 0.07 nM.
On to `CC(C)CC(NC(=O)[C@H](Cc1ccccc1)C[C@H](O)[C@H](Cc1ccccc1)NC(=O)OC(C)(C)C)C(N)=O` (stereo partly specified), for which, in the assay with H9, the MIC came to 6 µM (≈ 3.15 µg/mL). The compound also displayed an IC50 in assay [1] of 12 nM.

Source of the values: ChEMBL document CHEMBL1125636, “L-687,908, a potent hydroxyethylene-containing HIV protease inhibitor” (J Med Chem, 1991).
